In PubChem BioAssay AID2805 (Sanford-Burnham Center for Chemical Genomics, 2010) one finds activation factor data, which are given here for 53 compounds.

Among all 330,000 compounds or so, about 780 (0.24%) were called active. The full list was thinned out, with actives kept by preference. A number with no mark means an inactive call.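 The calls were made as follows: active = activation factor of at least 2 at 20 µM; inactive = the rest.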

In this assay the test system is intestinal alkaline phosphatase [Mus musculus]. As to the kind of experiment: mouse intestinal phosphatase enzyme activation – biochemical, luminescence, uHTS, primary screen (AID 2805). The settings on record: muIAP, CDP-Star luminescence, 30 min; at 10 µM; active compounds read high; 1 = vehicle-only enzyme signal, 0 = enzyme-free wells. Put shortly: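 System: Mouse IAP enzyme | Also added: CDP-Star substrate | Dosing: Compounds dispensed in DMSO | Schedule: 30 min enzyme-substrate-compound incubation at room temperature | Technique: Chemiluminescence readout | Control set: DMSO-only wells and no-enzyme negative control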
Consider `O=C(Nc1ccc2c(c1)OCCO2)C(c1ccc(F)cc1)N1CCCCC1` (stereo not drawn), for which the activation factor is 1.07.

For the compound `COC(=O)c1ccc(NC(=O)Nc2ccc(C)cc2)cc1`, the activation factor is 2.13 (active).

In the case of `O=C(Nc1ccc(C(=O)N2CCOCC2)cc1)Nc1cccc(C(F)(F)F)c1`, the activation factor was 1.56.

Regarding `CCC(=O)c1ccc(OCC(O)Cn2nc(C)c(C(C)=O)c2C)cc1` (stereo not drawn), the activation factor is 0.903.

On to `COc1cccc(NC(=O)CN2CCN(CC(=O)Nc3ccccc3Cl)CC2)c1`, for which the activation factor was 0.978.

In the case of `CC(NC(=O)Nc1ccc2c(c1)OCO2)c1ccncc1` (stereo not drawn), the activation factor was 1.02.

For the compound `Cc1ccc(NC(=O)COC(=O)C2CC2)cc1S(=O)(=O)N1CCOCC1`, the activation factor was 1.01.

As to `O=C(CNC(=O)c1ccccc1Br)NNC(=O)c1cccs1`, the activation factor is 0.934.

Regarding `C=CCOc1cccc(C2NC(=O)c3ccccc3O2)c1` (stereo not drawn), the activation factor is 1.01.

Consider `O=C(CN1CCC(O)(c2cccc(C(F)(F)F)c2)CC1)NCCc1ccccc1`, for which the activation factor is 0.933.

On to `O=C(COc1ccc(S(=O)(=O)N2CCOCC2)cc1Cl)N1CCOCC1`, for which the activation factor was 1.01.

With `CC(C)S(=O)(=O)c1csc(NC(=O)Nc2ccc(Cl)cc2)c1Cl`, the activation factor is 2.9 (active).

With `O=C(Nc1cccc(F)c1)NC1CCCCCCC1`, the activation factor was 2.46 (active).

As to `C[C@H](CO)N1C[C@H](C)[C@@H](CN(C)C(=O)Nc2ccc3c(c2)OCO3)Oc2c(cccc2N(C)C)C1=O`, the activation factor is 0.974.

As for `CC(CNC(=O)c1ccc(N)cc1)NC(=O)c1ccc(N)cc1` (stereo not drawn), the activation factor is 1.09.

With `FC(F)(F)Oc1ccc(NC(=S)NCc2ccccc2)cc1`, the activation factor is 1.66.

In the case of `COc1ccc(NC(=O)c2cc(-c3ccc(C)o3)nc3ccccc23)cc1`, the activation factor is 0.934.

As to `CC(=O)Nc1ccc(NC(=O)CC2CCCC2)cc1`, the activation factor is 1.03.

For `COc1ccc(S(=O)(=O)NCC(=O)NC2CC2)cc1OC`, the activation factor is 0.966.

Turning to `Cc1ccc(CN(C)Cc2cc(=O)oc3cc(C)c(Cl)cc23)cc1`, the activation factor was 0.989.

For the compound `CCOc1ccccc1C(=O)NC1CC2CCCC(C1)N2Cc1ccccc1` (stereo not drawn), the activation factor is 0.947.

As for `O=C(NC1CCCC1)C1CCN(C(=O)Nc2cccc(Cl)c2)CC1`, the activation factor is 1.03.

On to `COC(=O)CNC(=O)c1ccc2c(c1)S(=O)(=O)c1ccccc1C2=O`, for which the activation factor was 1.01.

Take `CCOc1ccc(C(CC(=O)O)NC(=O)C23CC4CC(CC(C4)C2)C3)cc1OC` (stereo not drawn): the activation factor was 1.06.

Turning to `O=C(NCc1cccnc1)c1cnc2ccccc2n1`, the activation factor was 0.965.

For the compound `Cc1cccc(-c2oc3ccc(-c4ccc5c(c4)OCO5)cc3c2C#Cc2cncn2C)c1`, the activation factor was 0.937.

On to `N#CC1=C(N)Oc2[nH]c(=S)[nH]c(=O)c2C12C(=O)Nc1ccccc12` (stereo not drawn), for which the activation factor is 1.

As for `O=C(NCCOc1ccccc1F)Nc1ccc(Br)cc1`, the activation factor was 2.2 (active).

In the case of `CC(=O)c1cccc(NC(=O)N2CCCC2C(=O)NCCC(C)C)c1` (stereo not drawn), the activation factor is 0.988.

As to `Cc1cc(C(F)(F)F)nn1CC(=O)N1CCCC1`, the activation factor is 1.12.

In the case of `CCOC(=O)c1sc(NC(=O)CSc2nc(O)c(Cc3ccccc3)c(=O)[nH]2)nc1C`, the activation factor was 0.914.

As to `Cc1c(Cl)cccc1NC(=O)NCCCN1CCCC1=O`, the activation factor was 1.01.

For the compound `CCCN(CC1COc2ccccc2O1)C(=S)Nc1ccc(C)cc1` (stereo not drawn), the activation factor was 1.14.

Regarding `O=C(NCC1CCCO1)c1ccccc1-c1nc(-c2ccccc2Cl)no1` (stereo not drawn), the activation factor is 0.926.

In the case of `CCOC(=O)c1cc(C)sc1NC(=O)C1CCC1`, the activation factor was 1.01.

For `Cc1ccccc1NC(=O)NCC1CCN(Cc2cccc(Cl)c2)CC1`, the activation factor was 1.72.

Regarding `O=C(NCC1COc2ccccc2O1)C1(c2ccccc2)CCCC1` (stereo not drawn), the activation factor was 1.

As to `CN(Cc1ccccc1)C(=O)COC(=O)/C=C/c1ccc2c(c1)OCO2`, the activation factor is 0.965.

For the compound `O=CN1CCN(C(=O)c2ccc3c(c2)OCO3)CC1`, the activation factor is 1.06.

In the case of `CCCn1nnnc1NC(=O)COc1ccc(Cl)cc1C`, the activation factor is 0.94.

On to `Cn1cccc1C(C#N)c1ccccc1C#N` (stereo not drawn), for which the activation factor is 0.962.

In the case of `COc1ccc(CN2C3CCCC2CC(NC(=O)c2cccc(F)c2)C3)cc1` (stereo not drawn), the activation factor was 1.11.

In the case of `CCN(CC(=O)Nc1ccccc1C(=O)NC1CC1)Cc1cccs1`, the activation factor was 0.951.

In the case of `CC(C)c1ccc(NC(=S)NC2CC3C=CC2C3)cc1` (stereo not drawn), the activation factor is 2.76 (active).

In the case of `COc1ccc(NC(=O)Nc2ccc3c(c2)C(=O)N([C@H](C)CO)C[C@H](C)[C@@H](CN(C)C(=O)Nc2ccc4c(c2)OCO4)O3)cc1`, the activation factor is 2.74 (active).

With `O=C(CCn1ccc([N+](=O)[O-])n1)Nc1nccs1`, the activation factor was 1.04.

With `COC(=O)Cc1ccc(NC(=S)NCc2ccc(Cl)cc2)cc1`, the activation factor is 1.52.

As for `CC(=O)N1CCC(N(C(=O)Nc2ccc(Cl)cc2)C(C)C)CC1`, the activation factor was 1.1.

As for `O=C(NCC1CCN(Cc2ccccc2Cl)CC1)Nc1cccc(Cl)c1`, the activation factor is 3.53 (active).

For `CC(NC(=S)Nc1ccc(OC(F)F)cc1)c1ccc(F)cc1` (stereo not drawn), the activation factor was 2.2 (active).

In the case of `C#CCOCCOCCOCCNc1nc(N2CCN(C(=O)CCCCCCCCCCNC(=O)Cn3cc(CCCCCN)nn3)CC2)nc(N2CCN(C(=O)CCCCCCCCCCNC(=O)[C@H](CO)n3cc(CCCSC)nn3)CC2)n1`, the activation factor is 2.45 (active).

For `COc1cccc(NC(=O)C2c3cc(OC)c(OC)cc3C(=O)N(C)C2c2cccnc2)c1` (stereo not drawn), the activation factor is 0.967.

Turning to `O=C(CN1CCN(Cc2ccccc2)CC1)Nc1ccc(F)c(F)c1`, the activation factor was 1.1.
